This note sets out measurements from ChEMBL document CHEMBL1147561, “Application of the four-component Ugi condensation for the preparation of sulfated glycoconjugate libraries” (Bioorg Med Chem Lett, 2004).

For assay [1], the target named is Fibroblast growth factor 1 (Homo sapiens, UniProt P05230). Put plainly: Binding affinity for human fibroblast growth factor 1 in surface plasmon resonance (SPR) assay. Summed up: (§1)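 SPR solution affinity format: growth factor pre-equilibrated with ligand in solution, mixture passed over a heparin-immobilized sensor chip. Free (unbound) growth factor binding to heparin raises the SPR response and gives its concentration. Kd calculated from the decline in free growth factor concentration versus ligand concentration. Values are mean and SD of at least two independent measurements.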
Background: SPR reads the build-up and loss of mass on a sensor chip optically.

The target in assay [2] is T1, Fibroblast growth factor 2 (Homo sapiens, UniProt P09038). Put plainly: Binding affinity for human fibroblast growth factor 2 in surface plasmon resonance (SPR) assay. Summed up: as §1
Assay [3] concerns the target T1, Fibroblast growth factor 2. Put plainly: Binding affinity for human fibroblast growth factor 2 in surface plasmon resonance (SPR) assay (No binding). Summed up:
as §1

Bounds are passed on as bounds.

T1 sequence (P09038 143-288 limits assumed): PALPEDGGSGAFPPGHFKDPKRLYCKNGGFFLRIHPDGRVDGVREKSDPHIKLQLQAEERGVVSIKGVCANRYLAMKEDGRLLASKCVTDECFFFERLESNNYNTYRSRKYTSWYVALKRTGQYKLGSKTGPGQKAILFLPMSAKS
Chain of Fibroblast growth factor 1 (P05230 whole entry): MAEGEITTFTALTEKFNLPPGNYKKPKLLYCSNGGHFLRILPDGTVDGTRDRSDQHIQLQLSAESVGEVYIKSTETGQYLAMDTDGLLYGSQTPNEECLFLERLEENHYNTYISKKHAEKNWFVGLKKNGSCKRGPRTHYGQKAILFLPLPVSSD

A word on the Kd: it is the equilibrium constant for the complex coming apart. In the case of `O=C(CN(CCOS(=O)(=O)O)C(=O)C1OC(OS(=O)(=O)O)C(OS(=O)(=O)O)C(OS(=O)(=O)O)C1OS(=O)(=O)O)NC1CCCCC1` (centres undefined), the Kd in assay [1] is 2340 µM; in assay [2], over 800 µM.
In the case of `O=C(NC1CCCCC1)C(c1ccccc1)N(Cc1ccccc1)C(=O)C1OC(OS(=O)(=O)O)C(OS(=O)(=O)O)C(OS(=O)(=O)O)C1OS(=O)(=O)O` (centres undefined), the values for the equilibrium dissociation constant (Kd) in assay [1] and in assay [3] were 62.5 µM and over 800 µM, respectively.
With `O=C(CN(Cc1ccccc1)C(=O)C1OC(OS(=O)(=O)O)C(OS(=O)(=O)O)C(OS(=O)(=O)O)C1OS(=O)(=O)O)NC1CCCCC1` (centres undefined), the Kd in assay [1] is 122 µM; in assay [2], 254 µM.
The corresponding values for `CO[C@H]1O[C@@H](COCC(=O)N(CC(=O)NC2CCCCC2)[C@H]2CC[C@H](N(CC(=O)NC3CCCCC3)C(=O)COC[C@@H]3O[C@H](OC)[C@H](OS(=O)(=O)O)[C@@H](OS(=O)(=O)O)[C@@H]3OS(=O)(=O)O)CC2)[C@@H](OS(=O)(=O)O)[C@H](OS(=O)(=O)O)[C@H]1OS(=O)(=O)O` are 32.6 µM and 27.9 µM.
The corresponding values for `CO[C@H]1O[C@@H](COCC(=O)N(CC(=O)NCCO[C@H]2O[C@@H](COS(=O)(=O)O)[C@@H](OS(=O)(=O)O)[C@H](OS(=O)(=O)O)[C@H]2OS(=O)(=O)O)Cc2ccccc2)[C@@H](OS(=O)(=O)O)[C@H](OS(=O)(=O)O)[C@H]1OS(=O)(=O)O` are 4.84 µM and 16 µM.
In the case of `CO[C@H]1O[C@@H](COCC(=O)N(CC(=O)NC2CCCCC2)Cc2ccccc2)[C@@H](OS(=O)(=O)O)[C@H](OS(=O)(=O)O)[C@H]1OS(=O)(=O)O`, the Kd was 260 µM in assay [1] and 200 µM in assay [2].
Turning to `CO[C@H]1O[C@@H](COCC(=O)N(CCS(=O)(=O)O)CC(=O)NC2CCCCC2)[C@@H](OS(=O)(=O)O)[C@H](OS(=O)(=O)O)[C@H]1OS(=O)(=O)O`, the dissociation constant Kd in assay [1] amounted to 296 µM; in assay [2], 551 µM.
The corresponding values for `CC(C)(CC(=O)N(CCO[C@H]1O[C@@H](COS(=O)(=O)O)[C@@H](OS(=O)(=O)O)[C@H](OS(=O)(=O)O)[C@H]1OS(=O)(=O)O)CC(=O)NC1CCCCC1)CC(=O)N(CCO[C@H]1O[C@@H](COS(=O)(=O)O)[C@@H](OS(=O)(=O)O)[C@H](OS(=O)(=O)O)[C@H]1OS(=O)(=O)O)CC(=O)NC1CCCCC1` are 10 µM and 34 µM.
As to `CC(=O)N(CC(=O)NCCO[C@H]1O[C@@H](COS(=O)(=O)O)[C@@H](OS(=O)(=O)O)[C@H](OS(=O)(=O)O)[C@H]1OS(=O)(=O)O)Cc1ccccc1`, the Kd in assay [1] was found to be 34.3 µM; in assay [2], 287 µM.
The corresponding values for `O=C(CN(Cc1ccccc1)C(=O)CO[C@@H]1[C@H](OS(=O)(=O)O)O[C@H](COS(=O)(=O)O)[C@H](OS(=O)(=O)O)[C@H]1OS(=O)(=O)O)NCCO[C@H]1O[C@@H](COS(=O)(=O)O)[C@@H](OS(=O)(=O)O)[C@H](OS(=O)(=O)O)[C@H]1OS(=O)(=O)O` are 6.36 µM and 85 µM.
The corresponding values for `O=C(CN(Cc1ccccc1)C(=O)C1OC(OS(=O)(=O)O)C(OS(=O)(=O)O)C(OS(=O)(=O)O)C1O)NC1CCCCC1` (centres undefined) are 587 µM and 1160 µM.
The corresponding values for `O=C(CN(Cc1ccccc1)C(=O)C1OC(OS(=O)(=O)O)C(OS(=O)(=O)O)C(OS(=O)(=O)O)C1OS(=O)(=O)O)NCc1ccccc1` (centres undefined) are 104 µM and 206 µM.
